EBI2 antag: blocks human EBI2 receptor beta-arrestin signaling | hit rate 0.81% among 360,000 | P32249 | EBI2 beta-arrestin recruitment, luminescence, 7a,25-OHC stimulated | inhibition, % at 5 µM; in the data active = inhibition above about 38%;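 note: enzyme fragment complementation signal reports receptor beta-arrestin coupling in cells; 0% = agonist plus DMSO wells and 100% = wells without agonist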
Target sequence (P32249 whole entry, looked up, the tested form may be a part): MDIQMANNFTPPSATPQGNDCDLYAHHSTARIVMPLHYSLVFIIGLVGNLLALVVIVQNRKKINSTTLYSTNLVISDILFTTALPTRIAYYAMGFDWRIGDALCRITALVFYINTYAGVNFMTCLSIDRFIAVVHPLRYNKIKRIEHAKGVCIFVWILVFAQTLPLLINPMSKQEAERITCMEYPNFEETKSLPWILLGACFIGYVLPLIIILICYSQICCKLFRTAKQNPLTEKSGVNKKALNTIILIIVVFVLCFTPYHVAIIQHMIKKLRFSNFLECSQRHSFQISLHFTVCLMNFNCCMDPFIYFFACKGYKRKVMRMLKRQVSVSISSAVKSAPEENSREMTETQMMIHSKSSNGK
APJ antag: blocks the human apelin receptor APJ. CHO-K1 APJ beta-arrestin complementation, luminescence. inhibition, % at 20 µM. hit rate 0.32% among 330,000;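 active = inhibition above about 40% at 20 µM, limit read from the data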;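 note: cells challenged with 10 nM apelin-13 agonist together with compound; plate controls were apelin-13 plus DMSO wells for no effect and DMSO wells lacking apelin-13 for full effect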
m5-HT2A agonist: activates the mouse 5-HT2A serotonin receptor. hit rate 0.66% among 360,000. AID 624169. activation, % at 7.6 µM. CHO-K1 mHTR2A beta-arrestin complementation, luminescence; percent of 30 µM serotonin response. P35363;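 active = activation above a run cutoff, the mean activation of all tested compounds plus 3 SD, cut at about 14% in these data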;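 note: 0% = plate median of compound wells and 100% = 30 µM serotonin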
CXCR6 block: blocks human CXCR6 beta-arrestin recruitment; O00574; CHO-K1 PathHunter CXCR6 beta-arrestin, luminescence; inhibition, % at 20 µM; hit rate 0.36% among 360,000; AID 602244; in the data active = inhibition above about 34%, passing the limit was not always enough;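 note: antagonist mode with CXCL16 agonist at 10 nM final; 0% = 10 nM CXCL16 with DMSO and 100% = unstimulated wells without agonist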
CCR6 antagonist: CCR6 (human) receptor antagonism. P51684. CHO-K1 CCR6 PathHunter beta-arrestin, luminescence, CCL20-stimulated. inhibition, % at 20 µM. hit rate 0.49% among 340,000;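 active = compounds whose inhibition of the agonist-driven luminescence signal at 20 µM reaches about 50%, limit read from the data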;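 note: cells stimulated with CCL20 at 14 nM final; plate controls were DMSO with CCL20 for no effect and DMSO without agonist for full effect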
APJ agonist: agonists of human APJ apelin receptor. activation, % at 20 µM. P35414. CHO-K1 APJ PathHunter beta-arrestin, luminescence; 0% DMSO wells, 100% apelin. hit rate 0.11% among 330,000;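 active = activation more than six SD over the plate average, tested at 20 µM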;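 note: 0% = DMSO alone and 100% = apelin-13 at 10 nM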
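Assay system: CHO-K1 cells stably expressing ProLink-tagged human APJ and arrestin–beta-gal acceptor. Compound dosing: 20 µM single point, 1% DMSO. Times: 16-18 h seeding, 90 min dark compound exposure, 60 min detection. Detection: beta-gal luminescence. Evaluation: APJ–arrestin association signal. Controls: negative DMSO alone, positive Apelin-13 at 10 nM.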
OPRM1 ag: counter-screen for mouse HTR2A agonists: human mu opioid receptor agonists. shares compounds with m5-HT2A agonist. U2OS OPRM1 beta-arrestin PathHunter, luminescence; DMSO 0%, DAMGO 9.3 µM 100%. activation, % at 9.3 µM. hit rate 5.3% among 2,300. AID 624380;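 active = mean activation above the mean of DMSO-only wells plus 3 SD, cut at about 0.5% in these data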
HTR2A ag conf: mouse HTR2A agonism confirmed. hit rate 19% among 2,300. CHO-K1 PathHunter beta-arrestin recruitment, luminescence; DMSO 0%, 30 µM serotonin 100%. activation, % at 7.6 µM. AID 624381. shares compounds with m5-HT2A agonist;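 active = mean activation across triplicates above the hit threshold derived in the original primary screen, cut at about 15% in these data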
* hit, by the source's call; nt = no result given. In the library only some 2.1% were active in any assay of this set; here they are far more common.

SMILES	EBI2 antag	APJ antag	m5-HT2A agonist	CXCR6 block	CCR6 antagonist	APJ agonist	OPRM1 ag	HTR2A ag conf
Cc1nc2c(cc1NC(=O)C(C)(C)C)nc(C)n2Cc1ccccc1	0	14	20*	-3	12	-2	0	-4
COc1ccc(N2CC(C(=O)N[C@@H](C)C(=O)NC3CCCCC3)CC2=O)cc1 (stereo partly specified)	5	7	-1	5	7	2	nt	nt
CN(Cc1cnn(C)c1)C(=O)C1CCC(=O)N(Cc2ccc(Cl)cc2)C1 (stereo unspecified)	2	17	-1	-6	6	1	nt	nt
CCOc1ccc(NS(=O)(=O)c2coc(C(N)=O)c2)cc1	4	-44	2	-1	6	-2	nt	nt
C=CCOc1cccn2c(N(C)C(=O)c3ccccc3F)c(CC)nc12	-2	nt	16*	-5	nt	nt	0	-2
Oc1c(C(c2ccccn2)N2CCCCC2)cc(Cl)c2cccnc12 (stereo unspecified)	20	37	22*	26	63*	-8	-1	-18
Cc1nnc(NCCc2ccccc2)c2ccccc12	1	25	-2	6	6	-1	nt	nt
COc1ccc(S(=O)(=O)Nc2cc3c4c(c2)CC(=O)N4CCC3)cc1C	-12	10	-2	1	2	-1	nt	nt
COc1ccc(Cl)cc1S(=O)(=O)N1CCN(C(=O)COc2ccccc2)CC1	21	1	-2	-6	-7	-1	nt	nt
CC(C)N=c1c([N+](=O)[O-])nn(C)n1O	3	-21	15*	-11	14	-3	-1	-3
CC(C)OCCCNc1ccc(N2C(=O)CCCC2=O)cc1[N+](=O)[O-]	-4	3	3	9	21	-5	nt	nt
CCOC(=O)CNC(=O)c1cc(OC)cc(OC)c1	-2	4	6	-7	1	-1	nt	nt
CCOC(=O)C(=CNc1ccc2c(c1)CCN2C(C)=O)C(=O)OCC	-46	-29	19*	-9	-25	11	0	8
Cc1cc2oc(=O)cc(CN3CCN(c4ccc(Cl)c(Cl)c4)CC3)c2cc1Cl	-6	nt	17*	-2	nt	nt	0	2
CSc1ccc(N2CCN(CCCNC(=O)Nc3ccccc3F)CC2)cc1	9	5	17*	-5	16	-2	0	39*
Oc1cc2c(c(Cl)c1O)CCNCC2c1ccccc1 (stereo unspecified)	-1	-4	24*	-5	-1	-1	0	100*
CCOC(=O)Cn1c(=O)n(Cc2ccc(C)cc2)c(=O)c2cccnc21	13	15	50*	11	20	-2	-1	-3
CS(=O)(=O)c1ccc2nc(NC(=O)Nc3ccc(Cl)c(Cl)c3)sc2c1	1	10	2	-3	-8	-1	nt	nt
Cc1c(N2C(=O)/C(=C\c3ccccc3O)SC2=S)c(=O)n(-c2ccccc2)n1C	3	3	6	26	18	-1	nt	nt
CN1c2ccc(Cl)cc2C(=O)NC1c1ccc([N+](=O)[O-])s1 (stereo unspecified)	-5	-50	-1	-16	18	2	nt	nt
COc1cccc(CN2CCN(C(=S)NCc3ccc(Cl)cc3)CC2)c1	9	-5	29*	-9	21	-4	0.8*	25*
COc1ccc(-c2cc(C(=O)Nc3ccc(NC(C)=O)cc3)[nH]n2)c(C)c1	-11	nt	21*	-5	nt	nt	-1	-7
CCOC(=O)[C@H]1[C@H]2COc3ccc(OC)cc3[C@@H]2N2C(=O)CN(CCc3c[nH]c4ccccc34)C(=O)[C@@]12C	8	-8	1	-2	2	-2	nt	nt
Cc1ccc(C)c(C(C)NC(=O)c2ccccc2Br)c1 (stereo unspecified)	1	0	-1	0	6	6	nt	nt
Cc1cc(O)c2c(CN3CCN(Cc4ccccc4)CC3)cc(=O)oc2c1	10	5	20*	-1	7	-3	0	18*
SMILES	EBI2 antag	APJ antag	m5-HT2A agonist	CXCR6 block	CCR6 antagonist	APJ agonist	OPRM1 ag	HTR2A ag conf
O=C1NC[C@@H](CCCCN2C[C@H](Cc3ccccc3)N(CCC3CCCCC3)C(=O)C2=O)N(Cc2ccccc2)C1=O	-2	nt	15*	3	nt	nt	-1	-5
COc1ccc(S(=O)(=O)N(C)CC(=O)N2CCCCCC2)cc1	-15	6	36*	-6	1	-2	-1	4
Cc1cc(C)nc(SCC(=O)c2ccc(F)c(C)c2)n1	-2	19	36*	3	16	-4	-1	-1
O=S(=O)(NCc1ccc(F)cc1)c1cc(Br)ccc1Br	3	4	18*	4	13	-3	0	0
Cc1cccc(NC(=O)/C=C/c2ccc([N+](=O)[O-])s2)c1	26	nt	-3	10	3	nt	nt	nt
C=C(C)COc1ccc(-c2nc(N)ncc2-c2ccc(Br)cc2)c(O)c1	19	9	3	-1	8	-1	nt	nt
COc1ccc(C(=O)NCCN2C(=O)S/C(=C\c3cccnc3)C2=O)cc1[N+](=O)[O-]	-6	-9	-4	-3	-1	0	nt	nt
COc1ccc(CC(=O)OCC(=O)Nc2ncc(Cl)c(C)c2Cl)cc1	-4	13	15*	7	8	-4	0	-3
Cc1nc(SCC(=O)N2CCN(C(=O)c3ccco3)CC2)c2c(C)c(C)sc2n1	6	1	0	-4	8	3	nt	nt
CN(CCOc1ccc(Cl)cc1)C(=O)c1cc(S(=O)(=O)N2CCOCC2)ccc1N1CCCC1	5	9	19*	6	10	-4	-1	-4
c1csc(C(c2nnnn2C2CCCCC2)N2CCN(c3nc4ccccc4s3)CC2)c1 (stereo unspecified)	20	nt	15*	6	11	nt	-1	8
O=S(=O)(c1cccc2cccnc12)N1CCOCC1	4	25	21*	6	6	-1	-1	-2
COc1cc(OC)cc(-c2c(-c3ccc(F)cc3)c3cc(-c4ccc5[nH]ccc5c4)ccc3n2C)c1	-1	-9	15*	9	6	1	-1	-4
O=C(NCC1CCCO1)NC1CCCCC1 (stereo unspecified)	2	16	17*	2	-5	-1	-1	-4
CCN1CCN(C(CNS(=O)(=O)c2ccc(OC)c(C)c2)c2cccnc2)CC1 (stereo unspecified)	6	20	20*	11	10	-1	-1	-3
CCN1CCN(Cc2nnc(-c3ccc(C)cc3)o2)CC1	13	0	17*	-1	-11	-5	-1	-4
